Key:
rat mGlu1 = rat mGlu1 (Rattus norvegicus, UniProt P23385); assay: rat mGlu1 calcium mobilization assay; type: cell-based; conditions: for mGlu1 pIC50 (± SEM): Calcium mobilization assay, rat mGlu1, NAM; for mGlu1 NAM activity (in words): top concentration tested 30 μM
rat mGlu5 = rat mGlu5 (Rattus norvegicus, UniProt P31424); assay: rat mGlu5 calcium mobilization assay; type: cell-based
Rat IV PK = type: in vivo, male Sprague-Dawley rats; conditions: male, Sprague-Dawley, plasma, 0.2 mg/kg
Method in brief: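 Male Sprague-Dawley rats were dosed IV with 2 animals per time point. The plasma concentration–time profile gave half-life, plasma clearance and steady-state volume of distribution.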

[1] = system: 68 clinically relevant targets; assay: radioligand binding assay panel of 68 clinically relevant targets; conditions: 10 μM; significant = greater than or equal to 50% inhibition of binding
Method in brief: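 Test compound was screened at a single 10 μM concentration for displacement of radioligand binding at each panel target. Inhibition of binding of at least 50% was counted as a significant response.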

369 kinases = assay: kinase panel of 369 kinases; type: biochemical; conditions: 10 μM
[2] = Mouse IP PK time course study; type: in vivo, male CD-1 mice; conditions: mice; IP 30 mg/kg
Method in brief: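 Tissue distribution was run in parallel under the same conditions, with brain and plasma taken at 30 min to give Kp and Kp,uu. Unbound brain concentration was estimated from these exposures combined with fraction unbound from equilibrium dialysis.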

[3] = Rat IP PK time course study; type: in vivo, male Sprague-Dawley rats; conditions: rats; IP 10 mg/kg
Method in brief: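 Male Sprague-Dawley rats received a single 10 mg/kg IP dose, with 2 animals per time point. Plasma was followed over time for Tmax, Cmax and AUC. Brain and plasma were taken at 15 min to give Kp and Kp,uu. Unbound brain concentration was estimated from these exposures combined with fraction unbound from equilibrium dialysis.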

[4] = system: remaining six members of the mGlu family; assay: mGlu selectivity fold-shift experiments on orthosteric agonist CRC; type: cell-based

Chain of rat mGlu1 (P23385 19-1199): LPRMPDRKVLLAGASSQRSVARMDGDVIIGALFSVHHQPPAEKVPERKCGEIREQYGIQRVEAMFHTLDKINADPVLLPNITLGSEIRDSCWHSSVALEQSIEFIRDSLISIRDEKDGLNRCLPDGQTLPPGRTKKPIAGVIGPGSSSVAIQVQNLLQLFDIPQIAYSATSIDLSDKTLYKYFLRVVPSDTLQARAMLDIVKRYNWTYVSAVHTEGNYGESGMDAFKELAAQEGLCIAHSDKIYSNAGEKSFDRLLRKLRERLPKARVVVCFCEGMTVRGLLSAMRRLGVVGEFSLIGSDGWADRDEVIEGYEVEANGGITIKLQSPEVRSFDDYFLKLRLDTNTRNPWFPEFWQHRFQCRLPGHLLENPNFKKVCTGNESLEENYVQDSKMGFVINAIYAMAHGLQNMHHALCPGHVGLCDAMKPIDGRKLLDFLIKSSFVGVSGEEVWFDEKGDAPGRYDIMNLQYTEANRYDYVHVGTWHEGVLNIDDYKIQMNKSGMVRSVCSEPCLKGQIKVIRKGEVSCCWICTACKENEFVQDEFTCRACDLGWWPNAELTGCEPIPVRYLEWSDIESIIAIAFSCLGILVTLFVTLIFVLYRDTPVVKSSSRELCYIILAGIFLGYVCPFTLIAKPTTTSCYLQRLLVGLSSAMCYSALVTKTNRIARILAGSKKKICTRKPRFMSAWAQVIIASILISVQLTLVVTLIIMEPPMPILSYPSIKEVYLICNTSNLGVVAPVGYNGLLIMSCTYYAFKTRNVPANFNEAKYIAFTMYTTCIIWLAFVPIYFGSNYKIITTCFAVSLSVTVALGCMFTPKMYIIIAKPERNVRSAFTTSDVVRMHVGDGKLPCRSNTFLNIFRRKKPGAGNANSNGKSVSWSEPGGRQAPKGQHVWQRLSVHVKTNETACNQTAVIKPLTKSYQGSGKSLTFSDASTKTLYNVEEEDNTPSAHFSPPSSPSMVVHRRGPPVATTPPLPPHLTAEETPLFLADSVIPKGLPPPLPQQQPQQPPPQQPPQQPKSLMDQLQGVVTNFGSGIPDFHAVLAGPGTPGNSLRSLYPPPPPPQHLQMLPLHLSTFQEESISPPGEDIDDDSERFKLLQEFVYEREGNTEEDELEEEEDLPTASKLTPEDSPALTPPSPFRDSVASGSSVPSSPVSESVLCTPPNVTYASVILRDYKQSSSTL
Chain of rat mGlu5 (P31424 21-1203): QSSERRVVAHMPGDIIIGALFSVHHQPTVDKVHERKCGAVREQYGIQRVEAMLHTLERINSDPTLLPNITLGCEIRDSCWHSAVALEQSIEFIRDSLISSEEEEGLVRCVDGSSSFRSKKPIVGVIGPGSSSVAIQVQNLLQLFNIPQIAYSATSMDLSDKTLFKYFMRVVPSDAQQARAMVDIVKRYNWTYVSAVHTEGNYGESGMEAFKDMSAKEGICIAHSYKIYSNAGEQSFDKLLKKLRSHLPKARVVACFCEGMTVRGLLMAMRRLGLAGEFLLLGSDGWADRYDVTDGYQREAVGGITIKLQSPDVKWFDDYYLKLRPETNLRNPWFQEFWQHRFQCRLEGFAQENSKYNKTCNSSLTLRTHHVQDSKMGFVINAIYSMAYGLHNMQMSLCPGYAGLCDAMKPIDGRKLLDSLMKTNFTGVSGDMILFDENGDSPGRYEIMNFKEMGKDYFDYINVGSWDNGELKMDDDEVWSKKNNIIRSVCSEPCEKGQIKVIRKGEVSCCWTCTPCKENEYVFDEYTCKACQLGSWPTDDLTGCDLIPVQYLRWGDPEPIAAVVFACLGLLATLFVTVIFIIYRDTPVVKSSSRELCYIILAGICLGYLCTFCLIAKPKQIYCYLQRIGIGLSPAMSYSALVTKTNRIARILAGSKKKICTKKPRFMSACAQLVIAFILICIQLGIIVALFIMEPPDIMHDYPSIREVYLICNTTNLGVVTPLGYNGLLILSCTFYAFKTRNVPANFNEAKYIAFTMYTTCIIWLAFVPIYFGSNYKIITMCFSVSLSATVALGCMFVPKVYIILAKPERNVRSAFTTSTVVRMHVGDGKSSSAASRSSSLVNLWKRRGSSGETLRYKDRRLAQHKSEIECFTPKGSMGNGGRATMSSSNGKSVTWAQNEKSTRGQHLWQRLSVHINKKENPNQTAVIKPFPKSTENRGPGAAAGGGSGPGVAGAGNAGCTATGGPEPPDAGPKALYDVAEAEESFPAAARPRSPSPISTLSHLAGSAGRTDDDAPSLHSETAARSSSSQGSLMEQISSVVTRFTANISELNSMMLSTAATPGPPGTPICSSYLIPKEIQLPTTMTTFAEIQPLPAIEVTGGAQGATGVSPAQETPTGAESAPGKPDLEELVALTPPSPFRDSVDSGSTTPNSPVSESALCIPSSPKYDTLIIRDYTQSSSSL

For `CNc1nc(N[C@H]2CC[C@H](C)CC2)c2nn3ccccc3c2n1` [Compound 42], the “mGlu1 pIC50 (± SEM)” value (rat mGlu1) was less than 4.5.
In the case of `C[C@H]1CC[C@H](Nc2nc(N)nc3c2nn2ccccc32)CC1` [Compound 41], the “mGlu1 NAM activity (in words)” value (rat mGlu1) was “weak mGlu1 NAM activity”.
In the case of `CC(C)(C)CCNc1ncnc2c1nn1ccccc21` [Compound 18], the “mGlu5 NAM potency relative to mGlu1 NAM activity” value (rat mGlu5; rat mGlu5 vs rat mGlu1) was “approximately ten-fold less”.
In the case of `C[C@H](Nc1ncnc2c1nn1ccccc21)C1CC1` [Compound 12], the “mGlu1 pIC50 (± SEM)” value (rat mGlu1) was less than 4.5.
For `CN(C)c1nc(N[C@H]2CC[C@H](C)CC2)c2nn3ccccc3c2n1` [Compound 43], the “mGlu1 pIC50 (± SEM)” value (rat mGlu1) was less than 4.5.
In the case of `CC(C)Nc1nc(N[C@H]2CC[C@H](C)CC2)c2nn3ccccc3c2n1` [Compound 44], the “mGlu1 pIC50 (± SEM)” value (rat mGlu1) was less than 4.5.
For `CC1(C)CCC(Nc2ncnc3c2nn2ccccc32)CC1` [Compound 29, N-(4,4-dimethylcyclohexyl)pyrido[1′,2′:1,5]pyrazolo[4,3-d]pyrimidin-4-amine], the Vd (Rat IV PK) was 3.1 L/kg, the “mGlu5 pIC50 (± SEM)” value (rat mGlu5; Calcium mobilization assay, rat mGlu5, NAM) was 6.89 ± 0.29 and the “number of the 68 targets with no significant responses” value [1] was 62. The “number of kinases of 369 inhibited more than 50%” value (369 kinases) was “eight”, the “estimated unbound brain concentration” value [2] was “approximately 100 nM” and the “estimated unbound brain concentration” value [3] was “approximately 100 nM”. The “effect on the orthosteric agonist concentration-response curve (fold-shift)” value ([4]; 10 μM, remaining six mGlus) was “no significant effects were observed” and the “selectivity for the group I mGlu receptors” value ([4]; versus remaining six mGlus) was greater than 75 fold.
With `CCC(C)(C)Nc1ncnc2c1nn1ccccc21` [Compound 19] the “mGlu1 NAM activity (in words)” value (rat mGlu1) was “only a weak mGlu1 NAM, inhibiting the glutamate response only at the top concentration tested”.

Source: publication PMC4824313 (Bioorganic & medicinal chemistry letters, 2016)
